Source: ChEMBL document CHEMBL3232712, “Antineoplastic agents. 595. Structural modifications of betulin and the X-ray crystal structure of an unusual betulin amine dimer” (2014)
Values after ≈ are worked out from the molar mass of the structure shown.

How the values were obtained:
Format in all cases: functional
DU-145 = experiment: Cytotoxicity against human DU145 cells after 48 hrs by SRB assay; conditions: DU-145, 48 h
How it was run: (§1)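 Human tumour lines in RPMI1640 with 5% fetal bovine serum, trypsinized and counted by hemacytometer, seeded in 96-well plates and allowed 24 h before serial compound dilutions were added. After 48 h exposure, cells were fixed with trichloroacetic acid and stained with sulforhodamine B, and optical density was read. GI50 was taken as the concentration halving net protein increase.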

SF-268 = experiment: Cytotoxicity against human SF268 cells after 48 hrs by SRB assay; conditions: SF-268, 48 h; how it was run: as §1
[1] = Cytotoxicity against human KM20L2 cells after 48 hrs by SRB assay; conditions: KM-20L2, 48 h; how it was run: as §1
MCF7 = experiment: Cytotoxicity against human MCF7 cells after 48 hrs by SRB assay; conditions: MCF7, 48 h; how it was run: as §1
NCI-H460 = experiment: Cytotoxicity against human NCI-H460 cells after 48 hrs by SRB assay; conditions: NCI-H460, 48 h; how it was run: as §1
[2] = Cytotoxicity against human BxPC3 cells after 48 hrs by SRB assay; conditions: BXPC-3, 48 h; how it was run: as §1
P388 = experiment: Cytotoxicity against mouse P388 cells after 48 hrs; conditions: P388, 48 h, read-out: ED50 (the source's name)
How it was run: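 Murine P388 leukemia cells, counted by Coulter counter, were grown 24 h in Fisher medium with 10% horse serum, then exposed 48 h to serial compound dilutions. Cell numbers were determined with a Coulter particle counter, and ED50 was calculated for growth inhibition.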

Compound	GI50 (DU-145) [µg/mL]	GI50 (SF-268) [µg/mL]	GI50 [1] [µg/mL]	GI50 (MCF7) [µg/mL]	GI50 (NCI-H460) [µg/mL]	GI50 [2] [µg/mL]	EC50 (P388) [µg/mL]
C=C(C)[C@@H]1CC[C@]2(C(=O)OC)CC[C@]3(C)[C@H](CC[C@@H]4[C@@]5(C)C=C(N6CCOCC6)C(=O)C(C)(C)[C@@H]5CC[C@]43C)[C@@H]12	> 10	> 10	> 10	6.1 (≈ 11.1 µM)	4.4 (≈ 7.97 µM)	3.9 (≈ 7.07 µM)	
C=C(C)[C@@H]1CC[C@]2(C(=O)OC)CC[C@]3(C)[C@H](CC[C@@H]4[C@@]5(C)CCC(=O)C(C)(C)[C@@H]5CC[C@]43C)[C@@H]12 [METHYL BETULONATE]	2.3 (≈ 4.91 µM)	2.7 (≈ 5.76 µM)	2.2 (≈ 4.69 µM)	2.7 (≈ 5.76 µM)	2.3 (≈ 4.91 µM)	2.4 (≈ 5.12 µM)	> 10
C=C(C)[C@@H]1CC[C@]2(COC(C)=O)CC[C@]3(C)[C@H](CC[C@@H]4[C@@]5(C)C=C(NC6=C[C@]7(C)[C@H]8CC[C@@H]9[C@H]%10[C@H](C(=C)C)CC[C@]%10(COC(C)=O)CC[C@@]9(C)[C@]8(C)CC[C@H]7C(C)(C)C6=O)C(=O)C(C)(C)[C@@H]5CC[C@]43C)[C@@H]12	> 10	> 10	> 10	> 10	> 10	> 10	> 10
C=C(C)[C@@H]1CC[C@]2(COC(C)=O)CC[C@]3(C)[C@H](CC[C@@H]4[C@@]5(C)CC6=NC(C)(C)N=C6C(C)(C)[C@@H]5CC[C@]43C)[C@@H]12	> 10	> 10	> 10	11.2 (≈ 20.9 µM)	> 10	14.5 (≈ 27.1 µM)	
CC1(C)CC[C@]23CC[C@]4(C)[C@H](CC[C@@H]5[C@@]6(C)C=C(N)C(=O)C(C)(C)[C@@H]6CC[C@]54C)[C@H]2[C@H]1OC3	> 10	> 10	> 10	11.2 (≈ 24.7 µM)	> 10	10.8 (≈ 23.8 µM)	
C=C(C)[C@@H]1CC[C@]2(COC(C)=O)CC[C@]3(C)[C@H](CC[C@@H]4[C@@]5(C)C=C(N)C(=O)C(C)(C)[C@@H]5CC[C@]43C)[C@@H]12	> 10	> 10	> 10	> 10	> 10	7.9 (≈ 15.9 µM)	> 10
C=C(C)[C@@H]1CC[C@]2(COC(C)=O)CC[C@]3(C)[C@H](CC[C@@H]4[C@@]5(C)CC(=O)C(O)C(C)(C)[C@@H]5CC[C@]43C)[C@@H]12 (some centres undefined)	> 10	6.1 (≈ 12.2 µM)	5.9 (≈ 11.8 µM)	5.8 (≈ 11.6 µM)	8 (≈ 16 µM)	9.1 (≈ 18.2 µM)	> 10
CC1(C)CC[C@]23CC[C@]4(C)[C@H](CC[C@@H]5[C@@]6(C)CCC(=O)C(C)(C)[C@@H]6CC[C@]54C)[C@H]2[C@H]1OC3	> 10	> 10	> 10	> 10	> 10	> 10	
CC1(C)CC[C@]23CC[C@]4(C)[C@H](CC[C@@H]5[C@@]6(C)C=C(NC7=C[C@]8(C)[C@H]9CC[C@@H]%10[C@H]%11[C@H]%12OC[C@@]%11(CCC%12(C)C)CC[C@@]%10(C)[C@]9(C)CC[C@H]8C(C)(C)C7=O)C(=O)C(C)(C)[C@@H]6CC[C@]54C)[C@H]2[C@H]1OC3	> 10	> 10	> 10	> 10	> 10	> 10	
CC1(C)CC[C@]23CC[C@]4(C)[C@H](CC[C@@H]5[C@@]6(C)CC(Br)C(=O)C(C)(C)[C@@H]6CC[C@]54C)[C@H]2[C@H]1OC3 (some centres undefined)	6.7 (≈ 12.9 µM)	3.4 (≈ 6.54 µM)	2.7 (≈ 5.2 µM)	5 (≈ 9.62 µM)	2.9 (≈ 5.58 µM)	3.1 (≈ 5.97 µM)	
C=C(C)[C@@H]1CC[C@]2(COC(C)=O)CC[C@]3(C)[C@H](CC[C@@H]4[C@@]5(C)C[C@H](Br)C(=O)C(C)(C)[C@@H]5CC[C@]43C)[C@@H]12	6.1 (≈ 10.9 µM)	3.4 (≈ 6.05 µM)	4.4 (≈ 7.83 µM)	3.2 (≈ 5.7 µM)	2.8 (≈ 4.99 µM)	3.4 (≈ 6.05 µM)	> 10
C=C(C)[C@@H]1CC[C@]2(CO)CC[C@]3(C)[C@H](CC[C@@H]4[C@@]5(C)CC6=NC(C)(C)N=C6C(C)(C)[C@@H]5CC[C@]43C)[C@@H]12	5.8 (≈ 11.8 µM)	6.9 (≈ 14 µM)	4.9 (≈ 9.94 µM)	2 (≈ 4.06 µM)	2.8 (≈ 5.68 µM)	1.9 (≈ 3.86 µM)	
CC1(C)CC[C@]23CC[C@]4(C)[C@H](CC[C@@H]5[C@@]6(C)CC(N=[N+]=[N-])C(=O)C(C)(C)[C@@H]6CC[C@]54C)[C@H]2[C@H]1OC3 (some centres undefined)	4.5 (≈ 9.34 µM)	8.7 (≈ 18.1 µM)	7.9 (≈ 16.4 µM)	4.7 (≈ 9.76 µM)	3.8 (≈ 7.89 µM)	3.1 (≈ 6.44 µM)	
C=C(C)[C@@H]1CC[C@]2(COC(C)=O)CC[C@]3(C)[C@H](CC[C@@H]4[C@@]5(C)CC(Br)(Br)C(=O)C(C)(C)[C@@H]5CC[C@]43C)[C@@H]12	3.8 (≈ 5.93 µM)	4.4 (≈ 6.87 µM)	4.2 (≈ 6.56 µM)	2.5 (≈ 3.9 µM)	4.4 (≈ 6.87 µM)	1 (≈ 1.56 µM)	0.391 (≈ 0.61 µM)
C=C(C)[C@@H]1CC[C@]2(C(=O)OC)CC[C@]3(C)[C@H](CC[C@@H]4[C@@]5(C)CC(=O)CC(C)(C)[C@@H]5CC[C@]43C)[C@@H]12	> 10	> 10	> 10	11.6 (≈ 24.7 µM)	13.1 (≈ 27.9 µM)	8.2 (≈ 17.5 µM)	> 10
C=C(C)[C@@H]1CC[C@]2(COC(C)=O)CC[C@]3(C)[C@H](CC[C@@H]4[C@@]5(C)C[C@@H](Br)C(=O)C(C)(C)[C@@H]5CC[C@]43C)[C@@H]12	9 (≈ 16 µM)	10.1 (≈ 18 µM)	9.6 (≈ 17.1 µM)	4.1 (≈ 7.3 µM)	12.8 (≈ 22.8 µM)	3.1 (≈ 5.52 µM)	0.725 (≈ 1.29 µM)
C=C(C)[C@@H]1CC[C@]2(COC(C)=O)CC[C@]3(C)[C@H](CC[C@@H]4[C@@]5(C)CC[C@H](O)C(C)(C)[C@@H]5CC[C@]43C)[C@@H]12	7.6 (≈ 15.7 µM)	4 (≈ 8.25 µM)	5 (≈ 10.3 µM)	3 (≈ 6.19 µM)	2.5 (≈ 5.16 µM)	4.1 (≈ 8.46 µM)	0.805 (≈ 1.66 µM)
CC1(C)CC[C@]23CC[C@]4(C)[C@H](CC[C@@H]5[C@@]6(C)C=C(O)C(=O)C(C)(C)[C@@H]6CC[C@]54C)[C@H]2[C@H]1OC3	9.3 (≈ 20.5 µM)	> 10	8 (≈ 17.6 µM)	7.1 (≈ 15.6 µM)	8.8 (≈ 19.4 µM)	> 10	
C=C(C)[C@@H]1CC[C@]2(COC(C)=O)CC[C@]3(C)[C@H](CC[C@@H]4[C@@]5(C)CC(N=[N+]=[N-])C(=O)C(C)(C)[C@@H]5CC[C@]43C)[C@@H]12 (some centres undefined)	5.7 (≈ 10.9 µM)	> 10	4.2 (≈ 8.02 µM)	5 (≈ 9.55 µM)	4.4 (≈ 8.4 µM)	6.6 (≈ 12.6 µM)	> 10
C=C(C)[C@@H]1CC[C@]2(COC(C)=O)CC[C@]3(C)[C@H](CC[C@@H]4[C@@]5(C)CCC(=O)C(C)(C)[C@@H]5CC[C@]43C)[C@@H]12	> 10	10.6 (≈ 22 µM)	12.7 (≈ 26.3 µM)	8 (≈ 16.6 µM)	5.2 (≈ 10.8 µM)	> 10	0.12 (≈ 0.249 µM)
C=C(C)[C@@H]1CC[C@]2(COC(C)=O)CC[C@]3(C)[C@H](CC[C@@H]4[C@@]5(C)CC[C@H](OC(C)=O)C(C)(C)[C@@H]5CC[C@]43C)[C@@H]12 [BETULIN DIACETATE]	> 10	> 10	> 10	> 10	> 10	> 10	0.806
C=C(C)[C@@H]1CC[C@]2(CO)CC[C@]3(C)[C@H](CC[C@@H]4[C@@]5(C)CC[C@H](O)C(C)(C)[C@@H]5CC[C@]43C)[C@@H]12 [BETULIN]	> 10	> 10	> 10	> 10	7.4 (≈ 16.7 µM)	9.3 (≈ 21 µM)	
